Data set [1] is described as follows: folding enthalpy; higher = less favourable; fluorescence melt of hairpins on a sequencing array, two-state fit. To be noted: sodium 0.088 M. In short, it runs like this: (§1)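 Library hairpins on a sequenced MiSeq flow cell carried annealed Cy3 and quencher oligos, and their Cy3 fluorescence was imaged in 50 mM Na-HEPES pH 8.0 with 25 mM NaCl, in 2.5 °C steps up to 60 °C. Signals were normalised to Cy3 before quenching and to control constructs. Melting temperature and folding enthalpy were obtained from bootstrapped two-state fits, combined by inverse-variance weighting across four replicates, and the fitted temperatures were then raised by 9.35 °C to match UV melts.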

The nature of data set [2]: melting temperature; fluorescence melt of hairpins on a sequencing array, two-state fit, raised by 9.35 °C to match UV melts. The following applies: sodium 0.088 M. In short, it runs like this:
as §1

Turning to GTCACGGGAAACCACGAC (((..((....))..))), the folding enthalpy in data set [1] is -98.6 kJ/mol. The Tm in data set [2] was found to be 34.9 °C.

With GTCACTCGAAAGAGAGAC (((.(((....))).))), the folding enthalpy in data set [1] was -148 kJ/mol. In addition, the Tm in data set [2] came out at 50.5 °C.

As to GTCAGACGAAAGTCAGAC (((.(((....))).))), the folding enthalpy in data set [1] is -132 kJ/mol. Further, the Tm in data set [2] came to 53.6 °C.

As to GTCAGCCGAAAGGCCGAC (((.(((....))).))), the folding enthalpy in data set [1] is -89.4 kJ/mol. Also, the Tm in data set [2] turned out to be 55.8 °C.

Take GTCAGCCGAAAGGCGAC (((.(((....)))))): the folding enthalpy in data set [1] was -62.9 kJ/mol. In addition, the Tm in data set [2] came to 61.5 °C.

Regarding GTCAGCGAAAGCTAGGAC ((((((....)))..))), the folding enthalpy in data set [1] is -58.8 kJ/mol. For the same sequence, the Tm in data set [2] stood at 40 °C.

As to GTCAGGCCGAAAGGCGAC (((..(((....)))))), in data set [1], the folding enthalpy is -75.3 kJ/mol. The Tm in data set [2] was determined as 46.9 °C.

With GTCAGGCGAAAGCCCGAC (((.(((....))).))), the folding enthalpy in data set [1] was -96.9 kJ/mol. Moreover, in data set [2], the Tm was 48.8 °C.

On to GTCAGGGGAAACCTTGAC ((((.((....)).)))), for which the folding enthalpy in data set [1] is -118 kJ/mol. In data set [2], the Tm was 47.2 °C.

For GTCAGTCCGAAAGGAGAC (((..(((....)))))), the folding enthalpy in data set [1] is -65.3 kJ/mol. For the same sequence, the Tm in data set [2] turned out to be 33.2 °C.

Take GTCAGTCGAAAGACAGAC (((.(((....))).))): the folding enthalpy in data set [1] is -165 kJ/mol. In addition, the Tm in data set [2] was 51 °C.

Regarding GTCAGTCGAAAGACGGAC (((.(((....))).))), the folding enthalpy in data set [1] is -139 kJ/mol. Moreover, the Tm in data set [2] was found to be 56.2 °C.

As for GTCAGTGGAAACACCGAC (((.(((....))).))), in data set [1], the folding enthalpy was -113 kJ/mol. The Tm in data set [2] was found to be 40.4 °C.

Regarding GTCATAGCGAAAGCTGAC (((..(((....)))))), the folding enthalpy in data set [1] is -95.4 kJ/mol. In addition, the Tm in data set [2] turned out to be 46.6 °C.

Turning to GTCATCCGAAAGGACGAC (((.(((....))).))), the folding enthalpy in data set [1] is -152 kJ/mol. Also, in data set [2], the Tm is 49.3 °C.

Take GTCATCGAAAGATCTGAC ((((((....)))..))): in data set [1], the folding enthalpy is -45.6 kJ/mol. Also, in data set [2], the Tm came to 23.8 °C.

For GTCATCGAAAGATGAC ((((((....)))))), the folding enthalpy in data set [1] is -131 kJ/mol. Besides, the Tm in data set [2] turned out to be 66.2 °C.

In the case of GTCATCGAAAGATGGAC ((((((....))).))), the folding enthalpy in data set [1] is -73.8 kJ/mol. For the same sequence, the Tm in data set [2] was found to be 43.9 °C.

As to GTCATCGAAAGATTGAC ((((((....))).))), the folding enthalpy in data set [1] was -113 kJ/mol. Also, the Tm in data set [2] worked out at 40.7 °C.

For GTCATGAAAATGAC (((((....))))), the folding enthalpy in data set [1] was -113 kJ/mol. The Tm in data set [2] stood at 50.1 °C.

As to GTCATGCGAAAGCAAGAC (((.(((....))).))), the folding enthalpy in data set [1] is -124 kJ/mol. Moreover, the Tm in data set [2] was found to be 52.4 °C.

As for GTCATGGGAAACTATGAC (((((.(....).))))), the folding enthalpy in data set [1] was -122 kJ/mol. Besides, the Tm in data set [2] is 45 °C.

Take GTCATTGCGAAAGCAGAC (((..(((....)))))): the folding enthalpy in data set [1] was -60.6 kJ/mol. Moreover, the Tm in data set [2] amounted to 33 °C.

Turning to GTCATTGGAAACAATGAC (((((((....))))))), the folding enthalpy in data set [1] was -175 kJ/mol. Besides, the Tm in data set [2] is 58.3 °C.

GTCCAAGAAATTGGAC ((((((....)))))): the folding enthalpy in data set [1] was -111 kJ/mol. Moreover, the Tm in data set [2] was 53 °C.

On to GTCCAAGGAAACTTGAAC ((.((((....)))).)), for which the folding enthalpy in data set [1] was -70.6 kJ/mol. Moreover, the Tm in data set [2] turned out to be 29.2 °C.

On to GTCCAATCGAAAGATGAC (((..(((....)))))), for which the folding enthalpy in data set [1] was -58.2 kJ/mol. Further, the Tm in data set [2] is 29.1 °C.

With GTCCACGAAAGTGAAGAC ((((((....)))..))), the folding enthalpy in data set [1] was -96.5 kJ/mol. The Tm in data set [2] worked out at 40.4 °C.

Turning to GTCCACGAAAGTGAGGAC ((((((....)))..))), the folding enthalpy in data set [1] was -91.7 kJ/mol. For the same sequence, the Tm in data set [2] worked out at 46.4 °C.

In the case of GTCCACGAAAGTGCCGAC ((((((....)))..))), in data set [1], the folding enthalpy was -53.5 kJ/mol. Moreover, the Tm in data set [2] was 31.5 °C.

GTCCACGAAAGTGGGAC ((((((....))).))): the folding enthalpy in data set [1] is -56.8 kJ/mol. In addition, the Tm in data set [2] worked out at 58.3 °C.

With GTCCACGAAAGTGGGGAC ((((((....)))..))), the folding enthalpy in data set [1] was -43.4 kJ/mol. Further, in data set [2], the Tm was 46.4 °C.

With GTCCACGAAAGTGTTGAC ((((((....)))..))), the folding enthalpy in data set [1] is -71 kJ/mol. In addition, in data set [2], the Tm is 31.6 °C.

In the case of GTCCACTCGAAAGAGGAC (((..(((....)))))), in data set [1], the folding enthalpy was -96.1 kJ/mol. Moreover, the Tm in data set [2] stood at 37.4 °C.

For GTCCAGAAATGGAC (((((....))))), the folding enthalpy in data set [1] was -104 kJ/mol. For the same sequence, the Tm in data set [2] is 52.9 °C.

In the case of GTCCAGCCGAAAGGCGAC (((..(((....)))))), the folding enthalpy in data set [1] is -40.8 kJ/mol. For the same sequence, the Tm in data set [2] worked out at 40.6 °C.

As for GTCCAGCGAAAGCTAGAC (((.(((....))).))), in data set [1], the folding enthalpy was -92.4 kJ/mol. The Tm in data set [2] turned out to be 46.4 °C.

With GTCCAGCGAAAGCTCGAC (((.(((....))).))), the folding enthalpy in data set [1] is -86.7 kJ/mol. The Tm in data set [2] is 43.2 °C.

Take GTCCAGCGAAAGCTTGAC (((.(((....))).))): the folding enthalpy in data set [1] was -110 kJ/mol. Besides, the Tm in data set [2] worked out at 49.1 °C.

In the case of GTCCAGGGAAACCTGAAC ((.((((....)))).)), the folding enthalpy in data set [1] was -81.6 kJ/mol. Further, the Tm in data set [2] was 35.9 °C.

As to GTCCAGGGAAACCTGGAC (((((((....))))))), the folding enthalpy in data set [1] is -141 kJ/mol. Besides, in data set [2], the Tm amounted to 68.6 °C.

In the case of GTCCATGGAAACATGGAC (((((((....))))))), the folding enthalpy in data set [1] is -175 kJ/mol. Moreover, the Tm in data set [2] came out at 63.6 °C.

GTCCCAGAAATGGGAC ((((((....)))))): the folding enthalpy in data set [1] was -141 kJ/mol. Further, the Tm in data set [2] stood at 64.3 °C.

In the case of GTCCCAGGAAACCGGGAC (((((.(....).))))), in data set [1], the folding enthalpy was -146 kJ/mol. For the same sequence, in data set [2], the Tm came out at 53.2 °C.

Consider GTCCCAGGAAACTGGGGC (.(((((....))))).), for which, in data set [1], the folding enthalpy is -170 kJ/mol. Besides, the Tm in data set [2] stood at 57.5 °C.

As for GTCCCCGAAAGGGAAGAC ((((((....)))..))), in data set [1], the folding enthalpy is -56.4 kJ/mol. Further, the Tm in data set [2] was 44.5 °C.

In the case of GTCCCCGAAAGGGCAGAC ((((((....)))..))), in data set [1], the folding enthalpy was -54.4 kJ/mol. For the same sequence, the Tm in data set [2] came out at 36.7 °C.

Regarding GTCCCCGAAAGGGTCGAC ((((((....)))..))), the folding enthalpy in data set [1] was -56.9 kJ/mol. In data set [2], the Tm came to 35.4 °C.

Take GTCCGAGAAATCGGAC ((((((....)))))): in data set [1], the folding enthalpy was -144 kJ/mol. Moreover, the Tm in data set [2] was 65.9 °C.

Regarding GTCCGAGGAAACTCGAAC ((.((((....)))).)), in data set [1], the folding enthalpy was -89.3 kJ/mol. In addition, the Tm in data set [2] came to 41.3 °C.

Consider GTCCGAGGAAACTTGGGC (.((.((....)).)).), for which the folding enthalpy in data set [1] was -117 kJ/mol. For the same sequence, the Tm in data set [2] amounted to 41 °C.

In the case of GTCCGCGAAAGCGCGAC ((((((....))).))), in data set [1], the folding enthalpy was -86.7 kJ/mol. In addition, the Tm in data set [2] stood at 56.9 °C.

On to GTCCGCGAAAGCGCTGAC ((((((....)))..))), for which the folding enthalpy in data set [1] was -44.3 kJ/mol. Moreover, in data set [2], the Tm amounted to 38.2 °C.

For the sequence GTCCGCTCGAAAGAGGAC (((..(((....)))))), the folding enthalpy in data set [1] is -121 kJ/mol. Besides, the Tm in data set [2] turned out to be 47.4 °C.

In the case of GTCCGGCGAAAGCCCGAC (((.(((....))).))), in data set [1], the folding enthalpy was -84.1 kJ/mol. The Tm in data set [2] came out at 45.2 °C.

The values are drawn from the array DNA melting data of Ke et al. (doi:10.1101/2024.01.08.574731).
